Key:
Spleen [1] = assay: Biodistribution in spleen of C57BL/6J mouse bearing mouse B16F0 cells at 0.37 to 1.85 MBq, iv after 6 hrs by gamma counting method; format: ADME, organism-based; settings: in vivo
Method in brief: (§1)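 Female C57BL/6J mice (5−6 weeks), s.c. inoculated on left flank with 3 × 10^5 B16F0 cells in Ca2+/Mg2+-free PBS, used 11 days later (tumors 2−12 mm). Radiotracer given via tail vein in 100 μL (~0.37 MBq for 1−24 h, 1.85 MBq for 48 h). Organs dissected, weighed, γ-counted, decay corrected. Expressed as % ID/g against injected-dose dilutions. Mean ± SEM, n = 5.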

Mus musculus [2] = assay: Biodistribution in tumor of C57BL/6J mouse bearing mouse B16F0 cells at 0.37 to 1.85 MBq, iv after 1 hr by gamma counting method; format: ADME, organism-based; settings: in vivo; method in brief: as §1
Mus musculus [3] = assay: Biodistribution in small gastrointestinal tract of C57BL/6J mouse bearing mouse B16F0 cells at 0.37 to 1.85 MBq, iv after 24 hrs by gamma counting method; format: ADME, organism-based, Small intestine; settings: in vivo; method in brief: as §1
Mus musculus [4] = assay: Biodistribution in tumor of C57BL/6J mouse bearing mouse B16F0 cells at 0.37 to 1.85 MBq, iv after 16 hrs by gamma counting method; format: ADME, organism-based; settings: in vivo; method in brief: as §1
[5] = Ratio of AUC in tumor to thyroid gland of C57BL/6J mouse bearing mouse B16F0 cells at 0.37 to 1.85 MBq, iv by gamma counting method; format: ADME, organism-based; settings: in vivo
Method in brief: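 Biodistribution in B16F0-bearing C57BL/6J mice given i.v. tail-vein tracer (~0.37 MBq for 1–24 h, 1.85 MBq for 48 h). Sacrifice at 1, 3, 6, 16, 24 and 48 h, then organs dissected, weighed and γ-counted as decay-corrected % ID/g. Tumor AUC divided by each organ AUC; mean of ratios ± SEM, n = 5.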

Mus musculus [6] = assay: Biodistribution in small gastrointestinal tract of C57BL/6J mouse bearing mouse B16F0 cells at 0.37 to 1.85 MBq, iv after 1 hr by gamma counting method; format: ADME, organism-based, Small intestine; settings: in vivo; method in brief: as §1
Spleen [7] = assay: Biodistribution in spleen of C57BL/6J mouse bearing mouse B16F0 cells at 0.37 to 1.85 MBq, iv after 48 hrs by gamma counting method; format: ADME, organism-based; settings: in vivo; method in brief: as §1
Mus musculus [8] = assay: Biodistribution in tumor of C57BL/6J mouse bearing mouse B16F0 cells at 0.37 to 1.85 MBq, iv after 6 hrs by gamma counting method; format: ADME, organism-based; settings: in vivo; method in brief: as §1
Kidney [9] = assay: Biodistribution in kidney of C57BL/6J mouse bearing mouse B16F0 cells at 0.37 to 1.85 MBq, iv after 16 hrs by gamma counting method; format: ADME, organism-based; settings: in vivo; method in brief: as §1
Kidney [10] = assay: Biodistribution in kidney of C57BL/6J mouse bearing mouse B16F0 cells at 0.37 to 1.85 MBq, iv after 6 hrs by gamma counting method; format: ADME, organism-based; settings: in vivo; method in brief: as §1
Mus musculus [11] = assay: Biodistribution in small gastrointestinal tract of C57BL/6J mouse bearing mouse B16F0 cells at 0.37 to 1.85 MBq, iv after 16 hrs by gamma counting method; format: ADME, organism-based, Small intestine; settings: in vivo; method in brief: as §1
Mus musculus [12] = assay: Biodistribution in thyroid gland of C57BL/6J mouse bearing mouse B16F0 cells at 0.37 to 1.85 MBq, iv after 24 hrs by gamma counting method; format: ADME, organism-based; settings: in vivo; method in brief: as §1
Mus musculus [13] = assay: Biodistribution in eyes of C57BL/6J mouse bearing mouse B16F0 cells at 0.37 to 1.85 MBq, iv after 3 hrs by gamma counting method; format: ADME, organism-based, Eye; settings: in vivo; method in brief: as §1
Mus musculus [14] = assay: Biodistribution in eyes of C57BL/6J mouse bearing mouse B16F0 cells at 0.37 to 1.85 MBq, iv after 6 hrs by gamma counting method; format: ADME, organism-based, Eye; settings: in vivo; method in brief: as §1
Spleen [15] = assay: Biodistribution in spleen of C57BL/6J mouse bearing mouse B16F0 cells at 0.37 to 1.85 MBq, iv after 3 hrs by gamma counting method; format: ADME, organism-based; settings: in vivo; method in brief: as §1
Brain = assay: Drug distribution in brain of C57BL/6J mouse bearing mouse B16F0 cells at 18 to 20 MBq, iv measured over 72 hrs by SPECT imaging study; format: ADME, organism-based; settings: in vivo
Method in brief: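 Female C57BL/6J mice bearing s.c. B16F0 tumors (11 days growth) received 18−20 MBq in 100 μL via lateral tail vein (n = 3). Isoflurane anesthesia (5% induction, 2−2.5% maintenance) on a 37 °C heating pad. Planar γ-camera imaging at 10−60 min (5 min frames), 3 and 6 h, 24, 48 and 72 h. Radioactivity localization assessed visually.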

Plasma = assay: Stability in plasma of C57BL/6J mouse bearing mouse B16F0 cells assessed as drug degradation at 0.37 to 1.85 MBq, iv after 24 hrs by radio-HPLC and radio-TLC method; format: ADME, organism-based; settings: in vivo, in the assay text read “20 MBq” for “0.37 to 1.85 MBq”
Method in brief: (§2)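 Tumor-bearing C57BL/6J mice were sampled 3 and 24 h after i.v. tracer. Tissue was sonicated in CH3CN/water (3:2) with cold iodo standard and KI, then centrifuged. Urine was diluted and spiked; plasma was spiked, with CH3CN precipitation for TLC. Intact fraction came from silica radio-TLC (spot matching standard Rf) and radio-HPLC with precolumn/C18 column switching.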

Mus musculus [16] = assay: Biodistribution in thyroid gland of C57BL/6J mouse bearing mouse B16F0 cells at 0.37 to 1.85 MBq, iv after 6 hrs by gamma counting method; format: ADME, organism-based; settings: in vivo; method in brief: as §1
Spleen [17] = assay: Biodistribution in spleen of C57BL/6J mouse bearing mouse B16F0 cells at 0.37 to 1.85 MBq, iv after 16 hrs by gamma counting method; format: ADME, organism-based; settings: in vivo; method in brief: as §1
Mus musculus [18] = assay: Biodistribution in thyroid gland of C57BL/6J mouse bearing mouse B16F0 cells at 0.37 to 1.85 MBq, iv after 3 hrs by gamma counting method; format: ADME, organism-based; settings: in vivo; method in brief: as §1
[19] = Stability in eyes of C57BL/6J mouse bearing mouse B16F0 cells assessed as intact parent compound level at 0.37 to 1.85 MBq, iv after 24 hrs by radio-HPLC and radio-TLC method; format: ADME, organism-based, Eye; settings: in the assay text read “20 MBq” for “0.37 to 1.85 MBq”, read-out: Stability; method in brief: as §2
Mus musculus [20] = assay: Biodistribution in large gastrointestinal tract of C57BL/6J mouse bearing mouse B16F0 cells at 0.37 to 1.85 MBq, iv after 24 hrs by gamma counting method; format: ADME, organism-based, Large intestine; settings: in vivo; method in brief: as §1
Mus musculus [21] = assay: Biodistribution in tumor of C57BL/6J mouse bearing mouse B16F0 cells at 0.37 to 1.85 MBq, iv after 24 hrs by gamma counting method; format: ADME, organism-based; settings: in vivo; method in brief: as §1
Kidney [22] = assay: Biodistribution in kidney of C57BL/6J mouse bearing mouse B16F0 cells at 0.37 to 1.85 MBq, iv after 1 hr by gamma counting method; format: ADME, organism-based; settings: in vivo; method in brief: as §1
Liver [23] = assay: Biodistribution in liver of C57BL/6J mouse bearing mouse B16F0 cells at 0.37 to 1.85 MBq, iv after 24 hrs by gamma counting method; format: ADME, organism-based; settings: in vivo; method in brief: as §1
Liver [24] = assay: Biodistribution in liver of C57BL/6J mouse bearing mouse B16F0 cells at 0.37 to 1.85 MBq, iv after 48 hrs by gamma counting method; format: ADME, organism-based; settings: in vivo; method in brief: as §1
Mus musculus [25] = assay: Biodistribution in large gastrointestinal tract of C57BL/6J mouse bearing mouse B16F0 cells at 0.37 to 1.85 MBq, iv after 1 hr by gamma counting method; format: ADME, organism-based, Large intestine; settings: in vivo; method in brief: as §1
Mus musculus [26] = assay: Biodistribution in tumor of C57BL/6J mouse bearing mouse B16F0 cells at 0.37 to 1.85 MBq, iv after 48 hrs by gamma counting method; format: ADME, organism-based; settings: in vivo; method in brief: as §1

Drug uptake (Spleen [1]) [% ID/g] | Drug uptake (Mus musculus [2]) [% ID/g] | Drug uptake (Mus musculus [3]) [% ID/g] | Drug uptake (Mus musculus [4]) [% ID/g] | Ratio [5] | Drug uptake (Mus musculus [6]) [% ID/g] | Drug uptake (Spleen [7]) [% ID/g] | Drug uptake (Mus musculus [8]) [% ID/g] | Drug uptake (Kidney [9]) [% ID/g] | Drug uptake (Kidney [10]) [% ID/g] | Drug uptake (Mus musculus [11]) [% ID/g] | Drug uptake (Mus musculus [12]) [% ID/g] | Drug uptake (Mus musculus [13]) [% ID/g] | Drug uptake (Mus musculus [14]) [% ID/g] | Drug uptake (Spleen [15]) [% ID/g] | Drug uptake (Brain) | Stability (Plasma) | Drug uptake (Mus musculus [16]) [% ID/g] | Drug uptake (Spleen [17]) [% ID/g] | Drug uptake (Mus musculus [18]) [% ID/g] | Compound | further results
0.4 | 10.3 | 0.3 | 11.6 | 6 | 21.4 | 0.09 | 10.4 | 1 | 4.1 | 0.5 | 1 | 18.5 | 21.8 | 0.5 | Not Active | Unstable | 2.8 | 0.2 | 1.5 | O=C(CN1Cc2ccccc2C1=O)N1C[C@H]2CN(Cc3ccc([123I])cc3)C[C@H]2C1 | remaining at 24 h [19]: 80%; Drug uptake (Mus musculus [20]): 1 % ID/g; Drug uptake (Mus musculus [21]): 7.8 % ID/g; Drug uptake (Kidney [22]): 15.8 % ID/g; Drug uptake (Liver [23]): 0.4 % ID/g; Drug uptake (Liver [24]): 0.2 % ID/g; Drug uptake (Mus musculus [25]): 3.5 % ID/g; Drug uptake (Mus musculus [26]): 5 % ID/g
1 | 19.2 | 0.8 | 20.4 | 7.2 | 45.6 | 0.05 | 32.5 | 1.2 | 10 | 1.4 | 2 | 56.4 | 52.8 | 2 | Not Active | Unstable | 2.7 | 0.3 | 2.7 | O=C(c1ccc2c(n1)NCCC2)N1CCN(Cc2ccc([123I])cc2)CC1 | remaining at 24 h [19]: 35%; Drug uptake (Mus musculus [20]): 1.7 % ID/g; Drug uptake (Mus musculus [21]): 12.9 % ID/g; Drug uptake (Kidney [22]): 15.6 % ID/g; Drug uptake (Liver [23]): 0.8 % ID/g; Drug uptake (Liver [24]): 0.2 % ID/g; Drug uptake (Mus musculus [25]): 7.9 % ID/g; Drug uptake (Mus musculus [26]): 5.6 % ID/g
2.1 | 17.1 | 0.9 | 18.4 | 5 | 14.4 | 0.2 | 19.4 | 1.6 | 5.2 | 1.3 | 2.9 | 36 | 37.2 | 2.3 | Not Active | Unstable | 3.5 | 0.8 | 2.2 | O=C(c1ccc2cccnc2n1)N1CCN(Cc2ccc([123I])cc2)CC1 | remaining at 24 h [19]: 35%; Drug uptake (Mus musculus [20]): 1.4 % ID/g; Drug uptake (Mus musculus [21]): 14.4 % ID/g; Drug uptake (Kidney [22]): 7.5 % ID/g; Drug uptake (Liver [23]): 1.8 % ID/g; Drug uptake (Liver [24]): 0.7 % ID/g; Drug uptake (Mus musculus [25]): 3.2 % ID/g; Drug uptake (Mus musculus [26]): 13.1 % ID/g
3.6 | 6.2 | 3.8 | 18.1 | 5.8 | 11.9 | 0.1 | 18.1 | 1.8 | 5 | 3.7 | 2.6 | 20.8 | 28.1 | 7.6 | Not Active | Unstable | 3.1 | 1.3 | 3.4 | O=C(CN1Cc2ccccc2C1=O)NC1CCN(Cc2ccc([123I])cc2)CC1 | remaining at 24 h [19]: 80%; Drug uptake (Mus musculus [20]): 8 % ID/g; Drug uptake (Mus musculus [21]): 15.2 % ID/g; Drug uptake (Kidney [22]): 8 % ID/g; Drug uptake (Liver [23]): 7.8 % ID/g; Drug uptake (Liver [24]): 1.9 % ID/g; Drug uptake (Mus musculus [25]): 6.6 % ID/g; Drug uptake (Mus musculus [26]): 13.2 % ID/g

Source: ChEMBL document CHEMBL3588831, “Synthesis and in Vivo Evaluation of [123I]Melanin-Targeted Agents” (J Med Chem, 2015)
